From PMC7610887 (Journal of psychopharmacology (Oxford, England), 2019)
pEC50: −log10 of the molar value. Values joined by “and” are separate entries in the source; they are usually repeats but may differ in a detail not shown here. Equal entries are not always repeated. Where two headings read alike, the source gives them in different places.

How the values were obtained:
[1] = molecular target: hGluA2i AMPAR (Homo sapiens, UniProt P42262); assay: Intracellular Ca2+ influx assay; format: cell-based
hGluA2i AMPAR, sequence (P42262 25-883 isoform P42262-2 limits assumed): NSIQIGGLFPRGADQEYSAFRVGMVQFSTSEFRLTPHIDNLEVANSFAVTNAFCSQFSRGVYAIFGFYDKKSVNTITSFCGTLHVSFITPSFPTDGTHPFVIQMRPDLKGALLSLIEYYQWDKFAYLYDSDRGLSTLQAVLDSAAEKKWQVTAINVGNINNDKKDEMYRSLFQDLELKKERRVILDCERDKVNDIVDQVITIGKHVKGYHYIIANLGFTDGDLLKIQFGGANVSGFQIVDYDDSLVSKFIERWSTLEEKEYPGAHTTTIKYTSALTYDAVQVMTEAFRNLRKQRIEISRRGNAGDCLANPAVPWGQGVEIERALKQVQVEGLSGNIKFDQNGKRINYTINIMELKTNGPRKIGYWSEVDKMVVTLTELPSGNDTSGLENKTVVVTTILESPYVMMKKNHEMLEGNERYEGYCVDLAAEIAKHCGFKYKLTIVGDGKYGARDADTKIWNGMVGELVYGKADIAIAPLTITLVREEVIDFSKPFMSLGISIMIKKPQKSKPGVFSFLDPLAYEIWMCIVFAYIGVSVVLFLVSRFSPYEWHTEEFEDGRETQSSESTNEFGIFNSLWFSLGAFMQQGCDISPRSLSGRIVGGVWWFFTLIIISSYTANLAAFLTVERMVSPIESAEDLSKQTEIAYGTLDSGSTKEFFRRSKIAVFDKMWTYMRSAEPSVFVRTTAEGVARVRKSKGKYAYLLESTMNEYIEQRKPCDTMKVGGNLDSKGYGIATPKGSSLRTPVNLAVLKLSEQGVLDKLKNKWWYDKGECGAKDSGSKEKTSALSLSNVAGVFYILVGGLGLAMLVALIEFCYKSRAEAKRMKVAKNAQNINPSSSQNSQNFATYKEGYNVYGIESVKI
How it was run: (§1)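 AMPA receptor flip isoforms expressed in HEK-293 cells: hGluA1i, hGluA3i, hGluA4i and rat GluA2i by lipofectamine transient transfection, and hGluA2i stably. All were Q-unedited in TM2. Cells were seeded on poly-D-lysine 2 days before assay and loaded with Fluo-4AM (2 μM final) for 60 min in the dark in HEPES buffer, pH 7.3. Test compound (1:3 serial dilution) was added with glutamate (100 μM final), and FLIPR fluorescence was read. Maximum response was scaled to LY404187 run on each plate.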

[2] = test system: pregnane X receptor; assay: Pregnane X receptor activation; conditions: linked to a potential for drug-drug interactions
[3] = test system: dog; assay: 4-week GLP safety assessment study, dog; format: in vivo
[4] = test system: Homomeric hGluK1 kainate receptors; assay: Ca2+ flux assay or whole-cell patch clamp, GluK1; format: cell-based, human; conditions: Ca2+ flux assay or whole-cell patch clamp (data not shown)
How it was run: (§2)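 Kainate receptors in HEK cells: hGluK1 (Q-unedited) by lipofectamine transient transfection, hGluK2 stably expressed. Cells were seeded 24 h before assay. In the Ca2+ flux format, cells were loaded with Fluo-4AM (2 μM final) for 60 min in the dark, washed, then given test compound (1:3 serial dilution) plus glutamate (100 μM final), with FLIPR fluorescence read-out.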

[5] = test system: Heteromeric hGluN1A/GluN2B NMDARs; assay: Ca2+ flux assay or whole-cell patch clamp, NMDAR; format: cell-based, human; conditions: Ca2+ flux assay or whole-cell patch clamp (data not shown)
How it was run: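 HEK-293 cells were transduced with hGluN1A and hGluN2B BacMam vectors in the presence of 500 μM ketamine, then plated on poly-D-lysine, still with 500 μM ketamine, for 24 h. In the Ca2+ flux format, cells were loaded with Fluo-4AM (2 μM final) for 60 min, washed, then given test compound (1:3 serial dilution) plus glutamate (100 μM final), with FLIPR fluorescence read-out.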

[6] = Maximal electroshock threshold; conditions: male, Lister Hooded, rat, brain, oral, 30 mg/kg
[7] = test system: male Lister Hooded rats; assay: Maximal electroshock threshold
[8] = test system: Male Wistar rats; assay: Passive avoidance, scopolamine-induced deficit; format: in vivo, rat
[9] = Solubility; format: physicochemical
[10] = test system: dog; assay: 7-day dose-range finding study, dog; format: in vivo; conditions: doses of up to 1,000 mg/kg
[11] = 4-week GLP safety assessment study, rat; format: in vivo; conditions: rat, plasma, po, 800 mg/kg
[12] = test system: rat; assay: 4-week GLP safety assessment study, rat; format: in vivo
[13] = In vivo electrophysiology, dentate gyrus population spike; design: species or system rat; conditions: male, Lister hooded, rat, brain, iv
[14] = test system: anaesthetised rats; assay: as above; design: species or system rat; conditions: 10 mg/kg i.v.; vehicle 70%
[15] = test system: native neuronal AMPARs in rat cultured hippocampal neurons; assay: Native receptor electrophysiology in cultured hippocampal neurons; format: cell-based
How it was run: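 Hippocampi from embryonic rats were trypsinised (0.05%, 30 min, 37 °C), dissociated and grown in Neurobasal/B27 for 5-13 days. Whole-cell voltage clamp was held at -70 mV, with AMPA (30 μM) applied for 2 s every 30 s by fast perfusion, with test compound at 1 nM-10 μM. Charge transfer, desensitisation and deactivation were compared with AMPA alone by paired t-test.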

[16] = molecular target: hGluA3i AMPAR (Homo sapiens, UniProt P42263); assay: Intracellular Ca2+ influx assay; format: cell-based
hGluA3i AMPAR, sequence (P42263 29-894 isoform P42263-2 limits assumed): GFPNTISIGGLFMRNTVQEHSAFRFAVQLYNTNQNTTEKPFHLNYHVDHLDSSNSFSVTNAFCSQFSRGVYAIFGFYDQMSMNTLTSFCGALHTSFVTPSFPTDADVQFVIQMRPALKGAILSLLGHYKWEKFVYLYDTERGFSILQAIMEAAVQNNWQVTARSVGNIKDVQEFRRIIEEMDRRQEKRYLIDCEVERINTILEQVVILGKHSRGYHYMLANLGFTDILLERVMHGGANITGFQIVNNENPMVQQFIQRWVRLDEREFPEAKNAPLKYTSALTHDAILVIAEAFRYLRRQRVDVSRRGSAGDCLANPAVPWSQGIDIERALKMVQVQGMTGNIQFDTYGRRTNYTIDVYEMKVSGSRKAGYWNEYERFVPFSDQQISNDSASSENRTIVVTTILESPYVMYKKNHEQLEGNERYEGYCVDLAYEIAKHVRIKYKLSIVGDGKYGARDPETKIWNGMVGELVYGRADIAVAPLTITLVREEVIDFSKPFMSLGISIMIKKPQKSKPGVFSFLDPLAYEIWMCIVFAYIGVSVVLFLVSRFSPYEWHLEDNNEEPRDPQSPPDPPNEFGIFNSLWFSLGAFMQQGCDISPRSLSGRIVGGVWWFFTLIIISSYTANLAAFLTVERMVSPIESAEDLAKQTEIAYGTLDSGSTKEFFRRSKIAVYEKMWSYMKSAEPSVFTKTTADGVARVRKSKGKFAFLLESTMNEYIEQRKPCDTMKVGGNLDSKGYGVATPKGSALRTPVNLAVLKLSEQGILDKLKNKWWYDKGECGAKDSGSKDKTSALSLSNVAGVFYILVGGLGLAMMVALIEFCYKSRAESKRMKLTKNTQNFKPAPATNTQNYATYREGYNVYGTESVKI
How it was run: as §1

[17] = molecular target: Homomeric human GluA1 flip isoform (hGluA1i) (Homo sapiens, UniProt P42261); assay: Intracellular Ca2+ influx assay; format: cell-based; conditions: relative to positive control LY404187
Homomeric human GluA1 flip isoform (hGluA1i), sequence (P42261 19-906 isoform P42261-2 limits assumed): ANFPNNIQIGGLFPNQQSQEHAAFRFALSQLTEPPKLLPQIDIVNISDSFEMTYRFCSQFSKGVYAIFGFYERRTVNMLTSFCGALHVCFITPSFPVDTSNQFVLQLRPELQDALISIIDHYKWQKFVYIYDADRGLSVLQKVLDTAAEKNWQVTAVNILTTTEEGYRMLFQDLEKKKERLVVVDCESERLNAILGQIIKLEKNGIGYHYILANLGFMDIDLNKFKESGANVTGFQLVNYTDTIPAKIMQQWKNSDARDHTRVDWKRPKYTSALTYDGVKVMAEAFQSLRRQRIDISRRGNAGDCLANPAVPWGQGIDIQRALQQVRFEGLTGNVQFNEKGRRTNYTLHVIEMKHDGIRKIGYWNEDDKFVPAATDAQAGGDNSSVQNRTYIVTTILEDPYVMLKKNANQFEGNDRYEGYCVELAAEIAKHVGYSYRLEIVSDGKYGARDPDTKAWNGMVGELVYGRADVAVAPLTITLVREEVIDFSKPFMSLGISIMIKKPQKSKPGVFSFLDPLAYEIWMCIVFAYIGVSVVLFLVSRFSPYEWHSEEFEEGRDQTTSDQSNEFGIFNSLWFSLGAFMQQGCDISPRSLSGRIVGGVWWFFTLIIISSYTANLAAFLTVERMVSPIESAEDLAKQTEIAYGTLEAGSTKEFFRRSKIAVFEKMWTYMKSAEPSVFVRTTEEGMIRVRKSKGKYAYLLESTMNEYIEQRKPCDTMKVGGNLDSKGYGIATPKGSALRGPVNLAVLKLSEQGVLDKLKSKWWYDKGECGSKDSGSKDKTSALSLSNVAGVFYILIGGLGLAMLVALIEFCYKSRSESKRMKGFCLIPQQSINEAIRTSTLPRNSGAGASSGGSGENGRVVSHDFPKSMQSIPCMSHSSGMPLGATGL
How it was run: as §1

[18] = molecular target: rat GluA2i AMPAR (Rattus norvegicus, UniProt P19491); assay: Intracellular Ca2+ influx assay; format: cell-based
rat GluA2i AMPAR, sequence (P19491 22-883 isoform P19491-2 limits assumed): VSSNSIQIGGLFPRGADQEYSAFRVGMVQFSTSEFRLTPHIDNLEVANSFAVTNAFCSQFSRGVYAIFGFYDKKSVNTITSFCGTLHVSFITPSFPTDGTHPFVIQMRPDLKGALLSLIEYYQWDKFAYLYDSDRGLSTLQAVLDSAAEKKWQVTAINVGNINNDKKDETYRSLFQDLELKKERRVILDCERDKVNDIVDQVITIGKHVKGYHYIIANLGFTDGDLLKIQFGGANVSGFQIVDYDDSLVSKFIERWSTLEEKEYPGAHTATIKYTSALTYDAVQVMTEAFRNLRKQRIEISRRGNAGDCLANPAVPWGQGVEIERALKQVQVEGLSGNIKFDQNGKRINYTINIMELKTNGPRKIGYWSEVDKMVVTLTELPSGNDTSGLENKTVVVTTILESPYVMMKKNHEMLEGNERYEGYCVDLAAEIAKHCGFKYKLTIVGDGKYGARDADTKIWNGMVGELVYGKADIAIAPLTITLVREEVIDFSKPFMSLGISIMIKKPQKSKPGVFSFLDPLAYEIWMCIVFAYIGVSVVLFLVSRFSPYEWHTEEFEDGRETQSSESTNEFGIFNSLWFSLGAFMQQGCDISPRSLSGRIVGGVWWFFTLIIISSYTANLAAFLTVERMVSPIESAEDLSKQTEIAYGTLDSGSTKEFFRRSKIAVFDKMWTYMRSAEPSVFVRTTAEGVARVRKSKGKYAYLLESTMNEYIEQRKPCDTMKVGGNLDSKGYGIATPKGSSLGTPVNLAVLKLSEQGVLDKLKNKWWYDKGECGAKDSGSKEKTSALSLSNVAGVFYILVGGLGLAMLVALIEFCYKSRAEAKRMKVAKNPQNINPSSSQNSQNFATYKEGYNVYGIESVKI
How it was run: as §1

[19] = Novel object recognition; conditions: rat, in vivo, 0.1 mg/kg, 0.1 mg/kg p.o. sub-chronic
[20] = test system: rats; assay: Novel object recognition; conditions: p.o.
[21] = test system: Human GluK2 receptors; assay: Ca2+ flux assay or whole-cell patch clamp, GluK2; format: cell-based; conditions: Ca2+ flux assay or whole-cell patch clamp (data not shown)
How it was run: as §2

[22] = molecular target: hGluA2 AMPARs (Homo sapiens, UniProt P42262); assay: Recombinant receptor whole-cell electrophysiology; format: cell-based; conditions: 1 mM glutamate
hGluA2 AMPARs, sequence (P42262 25-883 isoform P42262-2 limits assumed): as the sequence (P42262 25-883 isoform P42262-2 limits assumed) above
How it was run: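 HEK cells stably expressing hGluA2 were plated on poly-D-lysine coverslips and used 1-2 days later. Perforated-patch whole-cell recording at -60 mV used 2-5 MΩ pipettes, NaCl/HEPES external solution (pH 7.35) and CsCl/EGTA internal solution (pH 7.3). Glutamate (1 mM) was applied by fast perfusion for 2 s every 30 s, with or without test compound. Responses were related to the current from 1 mM glutamate alone.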

[23] = molecular target: hGluA4i AMPAR (Homo sapiens, UniProt P48058); assay: Intracellular Ca2+ influx assay; format: cell-based
hGluA4i AMPAR, sequence (P48058 21-902): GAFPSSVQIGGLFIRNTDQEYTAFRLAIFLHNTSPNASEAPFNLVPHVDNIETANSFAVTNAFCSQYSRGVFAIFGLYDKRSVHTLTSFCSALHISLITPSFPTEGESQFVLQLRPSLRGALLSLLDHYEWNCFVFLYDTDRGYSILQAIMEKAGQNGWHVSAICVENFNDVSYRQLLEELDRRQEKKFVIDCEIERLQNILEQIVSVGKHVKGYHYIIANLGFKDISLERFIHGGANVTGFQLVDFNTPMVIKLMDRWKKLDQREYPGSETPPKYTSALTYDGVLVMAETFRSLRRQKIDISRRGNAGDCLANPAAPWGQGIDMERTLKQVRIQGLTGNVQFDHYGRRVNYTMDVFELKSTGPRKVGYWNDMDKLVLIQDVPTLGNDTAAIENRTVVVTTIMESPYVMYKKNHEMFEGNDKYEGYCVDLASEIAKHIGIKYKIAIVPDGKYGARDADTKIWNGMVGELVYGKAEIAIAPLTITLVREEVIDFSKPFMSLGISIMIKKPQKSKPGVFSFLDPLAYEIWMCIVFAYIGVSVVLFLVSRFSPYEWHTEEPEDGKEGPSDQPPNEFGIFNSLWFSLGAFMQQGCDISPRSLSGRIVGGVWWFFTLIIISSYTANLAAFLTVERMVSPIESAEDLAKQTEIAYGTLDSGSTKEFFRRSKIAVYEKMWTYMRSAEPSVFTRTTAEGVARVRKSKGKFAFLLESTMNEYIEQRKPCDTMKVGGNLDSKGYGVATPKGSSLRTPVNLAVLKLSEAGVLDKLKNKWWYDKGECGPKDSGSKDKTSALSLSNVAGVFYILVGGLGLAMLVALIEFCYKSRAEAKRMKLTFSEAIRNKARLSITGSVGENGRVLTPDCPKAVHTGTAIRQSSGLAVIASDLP
How it was run: as §1

[24] = 7-day dose-range finding study, rat; format: in vivo; conditions: rat, plasma, po, 1600 mg/kg
[25] = test system: rat; assay: 7-day dose-range finding study, rat; format: in vivo; conditions: doses of up to 1,600 mg/kg, 7-day
[26] = test system: rats; conditions: p.o.; ref Ward et al., 2017; cited from earlier work
[27] = test system: cynomolgus monkeys; assay: 6-week GLP Safety and Toxicity study of UoS12258, cynomolgus monkey; format: in vivo; conditions: 6-week GLP
[28] = as above; format: in vivo; conditions: cynomolgus monkey, in vivo, po
[29] = test system: Male Wistar rats; conditions: p.o.; ref Ward et al., 2017; cited from earlier work
[30] = test system: rats; assay: 6-week GLP Safety and Toxicity study of UoS12258, rat; format: in vivo
[31] = test system: native neuronal AMPARs in rat cultured hippocampal neurons; conditions: rat primary hippocampal neurons; ref Ward et al., 2017; cited from earlier work
[32] = test system: male Lister Hooded rats; conditions: ref Ward et al., 2017, cited from earlier work
[33] = relative to positive control LY404187

In the case of O=C(c1ccc(-n2nc(C(F)(F)F)c3c2CCCC3)cc1)N1CCCC1 [MDI-222, 1-[4-(1-pyrrolidinylcarbonyl)phenyl]-3-(trifluoromethyl)-4,5,6,7-tetrahydro-1H-indazole], the pEC50 [1] was 5.30, the Max. % response [1, 33] was 123 ± 7% and 123 ± 7 (9) % and the “pregnane X receptor” value [2] was “activation”. The “systemic exposure on Day 28 relative to Day 1, fold lower” value ([3]; 4-week study) was no more than 9 fold, the convulsions ([3]; highest dose 1,000 mg/kg, 4-week GLP) was “no convulsions observed” and the “effect on glutamate-induced currents” value [4] was “no effects”. The “effect on glutamate-induced currents” value [5] was “no effects”, the concentration at 0.5 h [6] was roughly 4700 ng/g and the brain drug concentration ([7]; 30 mg/kg p.o.) was “approximately 4.7 μg/g”. The “CC50 lower than vehicle-treated rats” value ([7]; 3, 10 and 30 mg/kg p.o.) was 10-15%, the “effect on seizure threshold” value ([7]; up to 30 mg/kg p.o.) was “did not significantly affect the seizure threshold” and the “MED, reversal of scopolamine-induced deficit” value ([8]; p.o.) was 10 mg/kg. For the same compound, the solubility [9] was “poor solubility”, the convulsions / tolerability [10] was “did not produce convulsions” and the Cmax [11] was 0.013 to 17 µg/mL. For the same compound, the “systemic exposure on Day 28 relative to Day 1, fold lower” value ([12]; 4-week study) was “up to 6 fold”, the convulsions ([12]; highest dose 800 mg/kg, 4-week GLP) was “no convulsions observed” and the concentration at 20 min [13] was 11600 ng/g. For the same compound, the “dentate gyrus population spike amplitude” value [14] was 139 % of baseline, the “Charge transfer, normalised to AMPA alone” value (shortened to “Charge transfer, normalised”) ([15]; 1 nM) was 1.14 ± 0.05 and the “Deactivation, normalised to AMPA alone” value ([15]; 1 nM) was 1.06 ± 0.04. For the same compound, the “Desensitisation, normalised to AMPA alone” value (shortened to “Desensitisation, normalised”) ([15]; 1 nM) was 0.77 ± 0.10, the “Charge transfer, normalised” value ([15]; 10 nM) was 1.37 ± 0.09 and the “Deactivation, normalised to AMPA alone” value ([15]; 10 nM) was 1.19 ± 0.15. For the same compound, the “Desensitisation, normalised” value ([15]; 10 nM) was 0.81 ± 0.05, the “Charge transfer, normalised” value ([15]; 100 nM) was 1.33 ± 0.12 and the “Deactivation, normalised to AMPA alone” value ([15]; 100 nM) was 1.29 ± 0.17. For the same compound, the “Desensitisation, normalised” value ([15]; 100 nM) was 0.76 ± 0.03, the “Charge transfer, normalised” value ([15]; 1 μM) was 1.28 ± 0.14 and the “Deactivation, normalised to AMPA alone” value ([15]; 1 μM) was 1.33 ± 0.17. The “Desensitisation, normalised” value ([15]; 1 μM) was 0.72 ± 0.04, the “Charge transfer, normalised” value ([15]; 10 μM) was 1.62 ± 0.15 and the “Deactivation, normalised to AMPA alone” value ([15]; 10 μM) was 2.79 ± 0.43. The “Desensitisation, normalised” value ([15]; 10 μM) was 0.25 ± 0.08, the “increase in charge transfer (maximal potentiation)” value ([15]; 10 μM) was 62% and the “minimum effective concentration, charge transfer” value ([15]; AMPA 30 μM) was 1 nM. The “minimum effective concentration, desensitisation” value ([15]; AMPA 30 μM) was 10 nM, the “inward current when applied in the absence of AMPA” value ([15]; no agonist) was “did not invoke an inward current” and the pEC50 [16] was 4.50. For the same compound, the Max. % response [16, 33] was 53 ± 3 (3) %, the Max. % response [17] was 30 ± 2 (4) % and the pEC50 [18] was 5.40. The Max. % response [18, 33] was 76 ± 8 (4) %, the concentration at 30 min ([19]; mean blood level) was 0.007 µg/mL and the concentration at 30 min ([19]; mean brain level) was 9 ng/g. The “minimal effective dose (D2 index), acute” value ([20]; acute single-dose) was 0.3 mg/kg, the “minimal effective dose, sub-chronic” value ([20]; sub-chronic (7-day) dosing) was 0.1 mg/kg and the “effect on glutamate-induced currents” value [21] was “no effects”. The “potentiation of glutamate-evoked charge transfer (area under the curve)” value ([22]; 100 nM) was 121 ± 7%, the “potentiation of glutamate-evoked charge transfer (area under the curve)” value ([22]; 10 μM) was 702 ± 40% and the pEC50 [23] was 5.10. The Max. % response [23, 33] was 76 ± 1 (4) %, the Cmax [24] was roughly 15 µg/mL and the convulsions / tolerability [25] was “did not produce convulsions”.
Work on CN1[C@@H]2C[C@@H](OC(=O)[C@H](CO)c3ccccc3)C[C@H]1[C@@H]1O[C@@H]12 [scopolamine, reference compound] yielded a step-through latency ([8]; scopolamine 1 mg/kg i.p., vehicle 457 ± 83 s) of 157 ± 46 s.
For CC(C)S(=O)(=O)N[C@H]1Cc2ccc(-c3ccc(F)nc3)cc2C1 [UoS12258, N-[(2S)-5-(6-fluoro-3-pyridinyl)-2,3-dihydro-1H-inden-2-yl]-2-propanesulfonamide], the “MED, NOR following sub-chronic dosing” value [26] is listed as 0.01 mg/kg, the “MED, acute-dosing NOR” value [26] is listed as 0.3 mg/kg and the “dose at which convulsions were observed” value [27] is listed as 4 mg/kg. The NOAEL at 6 weeks [28] was 2.5 mg/kg, the “MED, reversal of scopolamine-induced deficit” value [29] was 3 mg/kg and the “dose at which convulsions were observed” value [30] was 10 mg/kg. The “maximal potentiation in the charge transfer” value [31] was 310%, the brain exposure ([32]; 100 mg/kg p.o.) was “around 5.0 μg/g” and the “proconvulsant effect in MEST” value ([32]; 100 mg/kg p.o.) was “comparable to that of the positive control picrotoxin”. For the same compound, the “proconvulsant dose in MEST” value ([32]; p.o.) was 10 mg/kg.
